Assay results taken from ChEMBL document CHEMBL2169772, “Discovery of (2S)-1-[4-(2-{6-amino-8-[(6-bromo-1,3-benzodioxol-5-yl)sulfanyl]-9H-purin-9-yl}ethyl)piperidin-1-yl]-2-hydroxypropan-1-one (MPC-3100), a purine-based Hsp90 inhibitor” (J Med Chem, 2012).
Converted amounts (≈) assume the structure as drawn.

Experiments:
Heat shock protein HSP90 [1] = biological target: T1, Heat shock protein HSP90 (Homo sapiens, UniProt P07900+P08238); assay: Inhibition of human HSP90 in DU145 cells assessed as degradation of Akt incubated for 24 hrs by Western blot method; format: cell-based
In short: (§1)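 Cells exposed to a range of concentrations for 24 h. Lysates analyzed by Western blot with Her2-, Hsp70- and Akt-specific antibodies.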

Heat shock protein HSP90 [2] = biological target: T1, Heat shock protein HSP90; assay: Inhibition of human HSP90 in DU145 cells assessed as induction of HSP70 incubated for 24 hrs by Western blot method; format: cell-based; settings: DU-145; in short: as §1
Heat shock protein HSP90 [3] = biological target: T1, Heat shock protein HSP90; assay: Inhibition of human HSP90 in NCI-N87 cells assessed induction of HSP70 incubated for 24 hrs by Western blot method; format: cell-based; in short: as §1
Heat shock protein HSP90 [4] = biological target: T1, Heat shock protein HSP90; assay: Inhibition of human HSP90 in NCI-N87 cells assessed as degradation of Her2 incubated for 24 hrs by Western blot method; format: cell-based; in short: as §1
Mus musculus [5] = assay: Toxicity in nude mouse xenografted with human NCI-N87 cells assessed as effect on body weight at 75 mg/kg, po qd for 22 days measured twice a week; format: organism-based; design: dose 75 mg/kg, route oral; settings: in vivo, 528 h
In short: (§2)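 Female nude mice (Crl:NU-Fox1nu) implanted subcutaneously in the right flank with 5 million NCI-N87 cells. At median tumor volume of roughly >100 mm3, randomized to 5 cohorts of 10. Dosed orally once daily for 22 days with vehicle (40% w/w Captisol) or 50, 75, 125 or 200 mg/kg. Tumor size and body weight measured at least twice weekly.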

Mus musculus [6] = assay: Toxicity in nude mouse xenografted with human NCI-N87 cells assessed as effect on body weight at 125 mg/kg, po qd for 22 days measured twice a week; format: organism-based; design: dose 125 mg/kg, route oral; settings: in vivo, 528 h; in short: as §2
Mus musculus [7] = assay: Toxicity in nude mouse xenografted with human NCI-N87 cells assessed as effect on body weight at 200 mg/kg, po qd for 22 days measured twice a week; format: organism-based; design: dose 200 mg/kg, route oral; settings: in vivo, 528 h; in short: as §2
NCI-N87 [8] = assay: Antitumor activity against human NCI-N87 cells xenografted in nude mouse assessed as tumor growth inhibition at 50 mg/kg, po qd for 22 days measured twice a week; format: functional; settings: NCI-N87, 528 h, read-out: TGI; in short: as §2
NCI-N87 [9] = assay: Antitumor activity against human NCI-N87 cells xenografted in nude mouse assessed as tumor growth inhibition at 75 mg/kg, po qd for 22 days measured twice a week; format: functional; settings: NCI-N87, 528 h, read-out: TGI; in short: as §2
Heat shock protein HSP90 [10] = biological target: T1, Heat shock protein HSP90; assay: Inhibition of human HSP90 in HCT116 cells assessed as degradation of Akt incubated for 24 hrs by Western blot method; format: cell-based; in short: as §1
Heat shock protein HSP90 [11] = biological target: T1, Heat shock protein HSP90; assay: Inhibition of human HSP90 in HCT116 cells assessed as induction of HSP70 incubated for 24 hrs by Western blot method; format: cell-based; settings: HCT-116; in short: as §1
Heat shock protein HSP90 [12] = biological target: T1, Heat shock protein HSP90; assay: Inhibition of human HSP90 in HCT116 cells assessed as degradation of Her2 incubated for 24 hrs by Western blot method; format: cell-based; in short: as §1
[13] = Lipophilicity, log P of the compound; format: physicochemical; settings: octanol/water
MV4-11 = assay: Cytotoxicity against human MV4-11 cells assessed as inhibition of tumor growth incubated for 72 hrs by luminometry; format: functional, cell-based; settings: MV4-11, 72 h
In short: (§3)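 Cells seeded at 5000 per well in DMEM with 10% serum and left overnight. Compound added from DMSO dilutions (0.4% DMSO final) for 72 h. After 5 min at room temperature, ATPLite two-step lysis and substrate added, 5 min incubation, then luminescence read. Values are the mean of at least two experiments.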

[14] = Solubility of compound in phosphate buffer at pH 7.4; format: physicochemical
NCI-N87 [15] = assay: Cytotoxicity against human NCI-N87 cells assessed as inhibition of tumor growth incubated for 72 hrs by luminometry; format: functional, cell-based; settings: NCI-N87, 72 h; in short: as §3
OVCAR-8 = assay: Cytotoxicity against human OVCAR8 cells assessed as inhibition of tumor growth incubated for 72 hrs by luminometry; format: functional, cell-based; settings: OVCAR-8, 72 h; in short: as §3
A549 = assay: Cytotoxicity against human A549 cells assessed as inhibition of tumor growth incubated for 72 hrs by luminometry; format: functional, cell-based; settings: A549, 72 h; in short: as §3
HT-29 = assay: Cytotoxicity against human HT-29 cells assessed as inhibition of tumor growth incubated for 72 hrs by luminometry; format: functional, cell-based; settings: HT-29, 72 h; in short: as §3
[16] = AUC in Swiss nude mouse at 100 mg/kg, po by LC-ESI-MS/MS method; format: ADME, organism-based; design: dose 100 mg/kg, route oral; settings: plasma
In short: (§4)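 Single oral gavage in mice, vehicle 40% Captisol in phosphate buffer. EDTA plasma from cardiac puncture. Acetonitrile precipitation with internal standard, then LC-ESI-MS/MS quantitation against a 10–10 000 ng/mL standard curve. Cmax and AUC by noncompartmental analysis.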

[17] = Cmax in Swiss nude mouse at 100 mg/kg, po by LC-ESI-MS/MS method; format: ADME, organism-based; design: dose 100 mg/kg, route oral; settings: in vivo; in short: as §4
[18] = Cmax in Swiss nude mouse at 10 mg/kg, po by LC-ESI-MS/MS method; format: ADME, organism-based; design: dose 10 mg/kg, route oral; settings: in vivo
In short: (§5)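 Mice dosed by oral gavage, vehicle DMA/PEG300/EtOH/H2O (3/40/12/45, v/v/v/v). Blood drawn by cardiac puncture into EDTA plasma. Three or five animals per time point. Plasma precipitated with acetonitrile plus internal standard. Quantified by LC-ESI-MS/MS against a 10–10 000 ng/mL standard curve with QC samples. Noncompartmental analysis.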

[19] = Tmax in Swiss nude mouse at 10 mg/kg, po by LC-ESI-MS/MS method; format: ADME, organism-based; design: dose 10 mg/kg, route oral; settings: in vivo; in short: as §5
[20] = Metabolic stability in human liver microsomes assessed as percent of residual drug in presence of NADPH incubated for 40 mins by LC-ESI-MS/MS method; format: ADME, Microsome; settings: liver microsomes, read-out: Stability
In short: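 Test article incubated in duplicate with human liver microsomes (0.5 mg/mL protein) in 100 mM potassium phosphate pH 7.4. Started with 1 mM NADPH. Stopped with acetonitrile at 0, 10, 20 and 40 min. LC-MS/MS peak area at 40 min reported as percent of 0 min. No-NADPH control incubated for 40 min.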

[21] = Cytotoxicity against human NCI-ADR-RES cells overexpressing P-gp 1 assessed as inhibition of tumor growth incubated for 72 hrs by luminometry; format: functional, cell-based; in short: as §3
HCT-116 = assay: Cytotoxicity against human HCT116 cells assessed as inhibition of tumor growth incubated for 72 hrs by luminometry; format: functional, cell-based; settings: HCT-116, 72 h; in short: as §3
Heat shock protein HSP90 [22] = biological target: T1, Heat shock protein HSP90; assay: Inhibition of human HSP90 using BODIPY labelled geldanamycin as substrate by fluorescence polarization assay; format: protein assay
Heat shock protein HSP90 [23] = biological target: T1, Heat shock protein HSP90; assay: Inhibition of human HSP90 in HCT116 cells expressing Her2 gene assessed as degradation of Her2 after 4 hrs by luciferase reporter gene assay; format: cell-based; settings: hct-116
In short: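 HCT116 cells stably transfected with Her2 kinase domain (aa 641–975) fused to firefly luciferase. Seeded at 10 000 per well in DMEM with 10% serum and left overnight. Compound added from DMSO (0.4% final) for 4 h. Steady-Glo added at room temperature for 5 min, then luminescence read.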

NCI-N87 [24] = assay: Antitumor activity against human NCI-N87 cells xenografted in nude mouse assessed as tumor regression at 125 mg/kg, po qd for 22 days measured twice a week; settings: 528 h
NCI-N87 [25] = assay: Antitumor activity against human NCI-N87 cells xenografted in nude mouse assessed as tumor regression at 200 mg/kg, po qd for 22 days measured twice a week; settings: 528 h

## C[C@H](O)C(=O)N1CCC(CCn2c(Sc3cc4c(cc3Br)OCO4)nc3c(N)ncnc32)CC1
Heat shock protein HSP90 [1]; DU-145
  inhibition: Dose-dependent effect
Heat shock protein HSP90 [1]; du-145
  IC50: 100 nM
Heat shock protein HSP90 [2]
  inhibition: Dose-dependent effect
Heat shock protein HSP90 [3]
  inhibition: Dose-dependent effect
Heat shock protein HSP90 [4]
  IC50: 100 nM
  inhibition: Dose-dependent effect
Mus musculus [5]
  Activity: Non-toxic
Mus musculus [6]
  Activity: Non-toxic
Mus musculus [7]
  Activity: Non-toxic
NCI-N87 [8]
  inhibition in vivo at 50 mg/kg: 37%
NCI-N87 [9]
  inhibition in vivo at 75 mg/kg: 62%
Heat shock protein HSP90 [10]; HCT-116
  inhibition: Dose-dependent effect
Heat shock protein HSP90 [10]; hct-116
  IC50: 100 nM
Heat shock protein HSP90 [11]
  inhibition: Dose-dependent effect
Heat shock protein HSP90 [12]; HCT-116
  inhibition: Dose-dependent effect
Heat shock protein HSP90 [12]; hct-116
  IC50: 100 nM
[13]
  logP: 3.32
MV4-11
  IC50: 250 nM
[14]
  solubility: 20 µM (≈ 11 µg/mL)
NCI-N87 [15]
  IC50: 200 nM
OVCAR-8
  IC50: 490 nM
A549
  IC50: 770 nM
HT-29
  IC50: 420 nM
[16]
  AUC: 81800 ng·h/mL
[17]
  Cmax: 13100 ng/mL
[18]
  Cmax: 2800 ng/mL
[19]
  Tmax: 15 min
[20]
  remaining at 40 min: 42%
[21]
  IC50: 4300 nM
HCT-116
  IC50: 540 nM
Heat shock protein HSP90 [22]
  IC50: 140 nM
Heat shock protein HSP90 [23]
  IC50: 60 nM
NCI-N87 [24]
  tumor regression at 125 mg/kg: 10%
NCI-N87 [25]
  tumor regression at 200 mg/kg: 48%
